ChEMBL document CHEMBL1133040, “Activity-guided isolation of constituents of Cerbera manghas with antiproliferative and antiestrogenic activities” (Bioorg Med Chem Lett, 2000)
Converted amounts (≈) assume the structure as drawn.

Key:
Type in all cases: functional, cell-based
Col2 = assay: Inhibition of Col2 human colon cancer cell proliferation
In short: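 Col2 human colon cancer cells grown in MEME with 10% NAA, antibiotic-antimycotic and 10% FBS at 37 °C, 5% CO2. Exponentially growing cells seeded onto compounds dissolved in DMSO and grown 3 days at 37 °C. Cells TCA-fixed, stained with 0.4% sulforhodamine B in 1% acetic acid, dye solubilized in 0.1 M Tris, A515 read. % growth computed against day-0 and DMSO-control absorbances.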

Ishikawa [1] = assay: Antiestrogenic effects in Ishikawa cells; conditions: Homo sapiens
Ishikawa [2] = assay: Inhibition of Ishikawa cell proliferation
Ishikawa [3] = assay: Inhibition of antiestrogenic response in Ishikawa cells
[4] = Homo sapiens, Ishikawa, read-out: IC50

COc1cc(C[C@H]2COC(c3ccc(O)c(OC)c3)[C@@]2(O)CO)ccc1O (stereo partly drawn)
IC50 (Col2): > 10 µg/mL
IC50 (Ishikawa [1]): > 10 µg/mL

CO[C@@H]1[C@@H](O)[C@H](C)O[C@@H](OC2CC[C@@]3(C)[C@H](CC[C@@H]4[C@@H]3C3OC3[C@]3(C)[C@H](C5=CC(=O)OC5)CC[C@]43O)C2)[C@@H]1O (stereo in doubt; 1)
IC50 (Ishikawa [2]; ishikawa): 0.015 µg/mL (≈ 0.0273 µM)
IC50 (Ishikawa [3]; ishikawa): 0.0042 µg/mL (≈ 0.00765 µM)

CO[C@@H]1[C@@H](O)[C@H](C)O[C@@H](OC2CC[C@@]3(C)[C@H](CC[C@@H]4[C@@H]3C3OC3[C@]3(C)[C@H](C5=CC(=O)OC5)CC[C@]43O)C2)[C@@H]1O (stereo in doubt; 2)
IC50 (Col2): ≤ 5 µg/mL
IC50 (Ishikawa [1]): ≤ 5 µg/mL
IC50 (Ishikawa [2]; [4]): 0.02 µg/mL (≈ 0.0365 µM)
IC50 (Ishikawa [3]; [4]): 0.008 µg/mL (≈ 0.0146 µM)
